The test system of one assay is SK-MEL-2. As to the kind of experiment: Cytotoxicity against human SK-MEL-2 cells. Format: functional. The settings on record: read-out: ED50 (the source's name).
For another assay, the system named is HCT-15. The experiment in a line: Cytotoxicity against human HCT15 cells. The settings on record: read-out: ED50 (the source's name). Format: functional.
For the next assay, the system named is XF498. As to the kind of experiment: Cytotoxicity against human XF498 cells. Format: functional. The settings on record: read-out: ED50 (the source's name).
A further assay concerns SK-OV-3. As to the kind of experiment: Cytotoxicity against human SKOV3 cells. Format: functional. The settings on record: read-out: ED50 (the source's name).
In another assay the test system is A549. As to the kind of experiment: Cytotoxicity against human A549 cells. The settings on record: read-out: ED50 (the source's name). Format: functional.
The test system of assay [1] is Simian virus 40. As to the kind of experiment: Inhibition of SV 40 DNA replication in human HeLa cells at 500 uM. The settings on record: Betapolyomavirus macacae. In kind it is functional. In a few lines:
(§1)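 SV40 DNA replication reaction run at 37 °C for 2 h; replication quantified as acid-insoluble radioactivity.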

Assay [2] can be described thus: Inhibition of DNA polymerase alpha. In a few lines:
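DNA polymerase α reaction incubated at 37 °C for 30 min; activity read as acid-insoluble radioactivity.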

In assay [3] the test system is Simian virus 40. The experiment in a line: Inhibition of SV40 DNA replication in human HeLa cells at 125 uM. In kind it is functional. The settings on record: Betapolyomavirus macacae. In a few lines:
as §1

Assay [4] has as its system Simian virus 40. The experiment in a line: Inhibition of SV 40 DNA replication in human HeLa cells at 250 uM. In kind it is functional. The settings on record: Betapolyomavirus macacae. In a few lines:
as §1

These results are taken from ChEMBL document CHEMBL1151257, “Cytotoxic furanosesterterpenes from a marine sponge Psammocinia sp” (J Nat Prod, 2004).

Converted amounts (≈) assume the structure as drawn.

With `CC1=C(O)/C(=C/[C@H](C)CC/C=C(/C)CCC/C(C)=C\CCc2ccoc2)OC1=O`, the EC50 in the assay on SK-MEL-2 is 14.4 µg/mL (≈ 36.1 µM); in the assay with HCT-15 it was 16 µg/mL (≈ 40.1 µM); with XF498 it was 20.3 µg/mL (≈ 50.9 µM); with SK-OV-3, 14.1 µg/mL (≈ 35.4 µM); with A549, more than 30 µg/mL.

Compound `CC1=C(O)/C(=C/[C@H](C)CC/C=C(/C)CC/C=C(\C)CCCc2ccoc2)OC1=O` returned an inhibition at 500 µM in the assay with Simian virus 40 [1] of 100%. In [2], this compound returned an IC50 of 5 µM. This compound displayed an inhibition at 125 µM in the assay with Simian virus 40 [3] of 30%. The EC50 was determined as 5.8 µg/mL (≈ 14.6 µM) in the assay with SK-MEL-2; 11 µg/mL (≈ 27.6 µM) with HCT-15; 8.7 µg/mL (≈ 21.8 µM) in the assay with XF498; 7.5 µg/mL (≈ 18.8 µM) in the assay with SK-OV-3; 10.5 µg/mL (≈ 26.3 µM) in the assay on A549. Also, the inhibition at 250 µM with Simian virus 40 [4] worked out at 60%.

On to `CC1=C(O)/C(=C/[C@H](C)CCC/C(C)=C/CC/C(C)=C/CCc2ccoc2)OC1=O`, for which the EC50 with SK-MEL-2 was determined as 19 µg/mL (≈ 47.7 µM); with HCT-15, 23.5 µg/mL (≈ 59 µM); with XF498, 22.1 µg/mL (≈ 55.5 µM); with SK-OV-3 it was 18.6 µg/mL (≈ 46.7 µM); in the assay with A549 it was 24.1 µg/mL (≈ 60.5 µM).

For the compound `COc1cccc2c1C(=O)c1c(O)c3c(c(O)c1C2=O)C[C@@](O)(C(=O)CO)C[C@@H]3O[C@H]1C[C@H](N)[C@H](O)[C@H](C)O1` [DOXORUBICIN], the EC50 with SK-MEL-2 turned out to be 0.05 µg/mL (≈ 0.092 µM); in the assay with HCT-15, 0.12 µg/mL (≈ 0.221 µM); in the assay on XF498 it was 0.15 µg/mL (≈ 0.276 µM); in the assay on SK-OV-3 it was 0.15 µg/mL (≈ 0.276 µM); in the assay on A549, 0.03 µg/mL (≈ 0.0552 µM).

Take `CC1=C(O)[C@@H](C/C(C)=C/C=C/C(C)CCC/C(C)=C/CCc2ccoc2)OC1=O` (some centres undefined) [ISOPALINURIN]: the EC50 in the assay with SK-MEL-2 was 10.7 µg/mL (≈ 26.8 µM); in the assay on HCT-15, more than 30 µg/mL; in the assay on XF498 it was 10 µg/mL (≈ 25.1 µM); in the assay on SK-OV-3, 16.5 µg/mL (≈ 41.4 µM); in the assay with A549, more than 30 µg/mL.

In the case of `CC1=C(O)[C@@H](C/C(C)=C/CCC(C)/C=C/C=C(\C)CCCc2ccoc2)OC1=O` (some centres undefined) [PALINURIN], the EC50 is 4.4 µg/mL (≈ 11 µM) with SK-MEL-2; 5.4 µg/mL (≈ 13.5 µM) with HCT-15; 5.1 µg/mL (≈ 12.8 µM) in the assay on XF498; 10.2 µg/mL (≈ 25.6 µM) in the assay with SK-OV-3; 5.2 µg/mL (≈ 13 µM) in the assay on A549.

With `CC1=C/C(=C/[C@H](C)CCC(=O)/C(C)=C/CC/C(C)=C/CCc2ccoc2)OC1=O` [PSAMMOCININ A1], the EC50 with SK-MEL-2 is 7.5 µg/mL (≈ 18.9 µM); in the assay on HCT-15 it was 20.5 µg/mL (≈ 51.7 µM); in the assay on XF498, 28.1 µg/mL (≈ 70.9 µM); with SK-OV-3, more than 30 µg/mL; in the assay with A549, more than 30 µg/mL.

Take `CC1=C/C(=C/[C@H](C)CCC(=O)C(C)CCC/C(C)=C/CCc2ccoc2)OC1=O` (some centres undefined) [PSAMMOCININ A2]: the EC50 in the assay on SK-MEL-2 was 4.8 µg/mL (≈ 12 µM); in the assay with HCT-15, 11.7 µg/mL (≈ 29.4 µM); in the assay on XF498 it was 10.5 µg/mL (≈ 26.3 µM); with SK-OV-3, 12.3 µg/mL (≈ 30.9 µM); in the assay on A549, 7.5 µg/mL (≈ 18.8 µM).

For the compound `COC1C=C(CC/C=C(\C)CC/C=C(\C)CCCC(C)/C=C2\OC(=O)C(C)=C2O)C(OC)O1` (centres undefined) [PSAMMOCININ B], the EC50 with SK-MEL-2 is 7.5 µg/mL (≈ 16.3 µM); with HCT-15, 19.2 µg/mL (≈ 41.7 µM); in the assay on XF498, 7.8 µg/mL (≈ 16.9 µM); with SK-OV-3, 12.6 µg/mL (≈ 27.4 µM); in the assay on A549, 8.2 µg/mL (≈ 17.8 µM).
